The values below come from ChEMBL document CHEMBL4376840, “Application of Fluorine- and Nitrogen-Walk Approaches: Defining the Structural and Functional Diversity of 2-Phenylindole Class of Cannabinoid 1 Receptor Positive Allosteric Modulators” (J Med Chem, 2020).

Series [1] has as its target T1, Cannabinoid receptor 1 (Homo sapiens, UniProt P21554). Kind of series: Positive allosteric modulation activity at human CB1 receptor expressed in CHO cell membranes assessed as increase in [3H]CP55940 binding at 1 uM measured after 90 mins in presence of [35S]GTPgammaS by liquid scintillation analysis. It counts as functional. For orientation: GTPγS is a poorly hydrolysed GTP analogue; its binding reports G protein activation.

The target in series [2] is Cannabinoid receptor 1 (Rattus norvegicus) (UniProt P20272). In words: Positive allosteric modulatory activity at N-terminal GFP-tagged rat CB1R receptor expressed in HEK293 cells assessed as downward shift in CP55940 dependent concentration response curve for inhibition of forskolin-induced cAMP accumulation after 30 mins by TR-FRET assay. It is filed as functional, cell-based.
Chain of Cannabinoid receptor 1 (Rattus norvegicus) (P20272 whole entry): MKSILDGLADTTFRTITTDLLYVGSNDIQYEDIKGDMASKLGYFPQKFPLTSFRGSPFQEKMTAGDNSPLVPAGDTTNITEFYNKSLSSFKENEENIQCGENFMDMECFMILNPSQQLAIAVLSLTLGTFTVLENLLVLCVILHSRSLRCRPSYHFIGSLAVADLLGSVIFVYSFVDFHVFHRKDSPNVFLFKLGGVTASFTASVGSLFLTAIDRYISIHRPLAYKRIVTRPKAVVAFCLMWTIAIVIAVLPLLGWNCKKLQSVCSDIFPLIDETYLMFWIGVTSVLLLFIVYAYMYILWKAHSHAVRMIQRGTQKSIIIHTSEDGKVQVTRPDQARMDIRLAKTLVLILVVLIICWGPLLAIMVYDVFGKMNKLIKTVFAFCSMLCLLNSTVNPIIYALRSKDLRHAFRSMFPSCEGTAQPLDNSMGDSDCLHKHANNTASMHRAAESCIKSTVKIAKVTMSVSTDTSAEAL

The nature of series [3]: Toxicity in C57BL/6 mouse assessed as catalepsy at 0.1 to 10 mg/kg, ip after 5 mins by bar holding assay. It is filed as organism-based. The conditions noted are these: in vivo. The procedure, abridged: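 Male C57BL/6 mice were given 0.1 – 10 mg/kg compound or vehicle (1:1:18 ethanol:cremaphor:saline). Catalepsy was assessed at 5 min as % MPE with a 60 sec maximum. n = 5–6.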

For series [4] the following is noted: buffer, pH 7.4, 2 h.
In series [5] the test system is Mus musculus. Kind of series: Antinociceptive activity in ip dosed C57BL/6 mouse after 20 mins post treatment by warm water tail-flick assay. It is filed as functional, organism-based. Background: Hot-plate and tail-flick tests time the reaction to a heat stimulus.
The target of series [6] is T1, Cannabinoid receptor 1. In words: Positive allosteric modulatory activity at human CB1R expressed in CHO-K1 cells assessed as increase in CP55940-induced beta arrestin2 recruitment after 90 mins in presence of 100 nM CP55940 by pathhunter beta-arrestin assay. It is filed as cell-based. On the technique in general: Activated receptors often draw arrestin, which recruitment assays turn into a signal.

Series [7] concerns the target T1, Cannabinoid receptor 1. In words: Positive allosteric modulatory activity at human CB1R expressed in CHO-K1 cells assessed as increase in CP55940-induced inhibition of forskolin-stimulated cAMP production after 30 mins in presence of CP55940 at EC20 concentration by hit-hunter cAMP assay relative to control. It counts as functional, cell-based. The procedure, abridged:
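Read-out was chemiluminescent cAMP detection, fit with a variable-slope 4-parameter regression. n = 1–3 independent experiments in duplicate.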

For series [8], the system named is Mus musculus. Kind of series: Antiallodynic activity against CFA-induced mechanical allodynia CD1 mouse model assessed as increase in ipsilateral paw withdrawal threshold at 30 mg/kg, ip after 30 mins post treatment by Von Frey test. It counts as functional, organism-based. The procedure, abridged:
(§1)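 Time course in the CFA model at 30 mg/kg i.p. Ipsilateral and contralateral mechanical paw withdrawal thresholds were followed from 30 min to 4 h post-injection in wild-type and CB1 knockout mice. Compared with vehicle by ANOVA and Bonferroni post hoc tests.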

The target of series [9] is Cannabinoid receptor 1 (Rattus norvegicus, UniProt P20272). Kind of series: Allosteric agonist activity at N-terminal GFP-tagged rat CB1R expressed in HEK293 cells assessed as inhibition of forskolin-induced cAMP production after 30 min by TR-FRET assay. It counts as functional, cell-based. The method in brief: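 HEK293 cells stably expressing N-terminal GFP-tagged rat CB1R were trypsin-EDTA dissociated and resuspended in HBSS with 0.1% BSA and 0.5mM IBMX at 500 cells/well. Cells got 5μM forskolin plus compound (1 pM – 10 μM) alone for 30 min. 4-parameter fit; Emin is the lower plateau. n ≥ 3, triplicate.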
Chain of Cannabinoid receptor 1 (Rattus norvegicus, UniProt P20272) (P20272 whole entry): as above

Series [10] deals with T1, Cannabinoid receptor 1. Kind of series: Displacement of [3H]CP55940 from human CB1R receptor expressed in CHO cell membranes after 60 mins by liquid scintillation spectrometry analysis.
Series [11] addresses T1, Cannabinoid receptor 1. In words: Allosteric agonist activity at human CB1R expressed in CHO-K1 cells assessed as increase in beta arrestin2 recruitment after 90 mins by pathhunter beta-arrestin assay relative to CP55940. It counts as cell-based. The procedure, abridged:
(§2)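 PathHunter CHO-K1 hCB1R cells (20,000/well) were held overnight in Opti-MEM with 1% FBS. Compound alone (0.10 nM – 10 μM) was given at 37°C for 90 min, then detection solution for 60 min at room temperature and chemiluminescence was read.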

For series [12], the target named is T1, Cannabinoid receptor 1. Kind of series: Allosteric agonist activity at human CB1R expressed in CHO-K1 cells assessed as inhibition of forskolin-induced cAMP accumulation after 90 mins by hit-hunter cAMP assay. It is filed as functional, cell-based. The procedure, abridged: (§3)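 HitHunter CHO-K1 hCB1R cells (20,000/well) were held overnight in Opti-MEM with 1% FBS. They were then co-treated at 37°C with 10 μM forskolin plus compound alone (0.10 nM – 10 μM) for 90 min. Chemiluminescent cAMP detection followed (two 60-min room-temperature steps). Data as % forskolin, variable-slope 4-parameter fit; Emin is the lower plateau. n ≥ 6, triplicate.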

Series [13] has as its target Cannabinoid receptor 1 (Rattus norvegicus) (UniProt P20272). Kind of series: Positive allosteric modulatory activity at N-terminal GFP-tagged rat CB1R receptor expressed in HEK293 cells assessed as increase in CP55940-induced inhibition of forskolin-induced cAMP accumulation by measuring Emax for cAMP accumulation at low concentration of CP55940 at 0.3 microM after 30 mins by TR-FRET assay relative to forskolin. It counts as functional, cell-based.

For series [14], the target named is T1, Cannabinoid receptor 1. Kind of series: Allosteric agonist activity at human CB1R expressed in CHO-K1 cells assessed as inhibition of forskolin-induced cAMP accumulation by measuring cAMP accumulation at minimal level at higher concentrations after 90 mins by hit-hunter cAMP assay relative to forskolin. It is filed as functional, cell-based. The procedure, abridged:
as §3

Series [15] in a line: Toxicity in C57BL/6 mouse assessed as effect on hypothermia at 0.1 to 10 mg/kg, ip after 15 mins by thermometric method. It is filed as organism-based. The conditions noted are these: in vivo. The method in brief: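 Male C57BL/6 mice were given 0.1 – 10 mg/kg compound or vehicle (1:1:18 ethanol:cremaphor:saline). Body temperature was measured at 15 min and expressed relative to vehicle (100%). n = 5–6.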

For series [16], the target named is T1, Cannabinoid receptor 1. In words: Allosteric agonist activity at human CB1R expressed in CHO-K1 cells assessed as increase in beta arrestin2 recruitment after 90 mins by pathhunter beta-arrestin assay. It counts as cell-based. The procedure, abridged:
as §2

Series [17] concerns Mus musculus. Kind of series: Effect on contralateral paw withdrawl threshold in CFA-induced mechanical allodynia CB1 receptor knockout CD1 mouse model at 0.1 to 30 mg/kg, ip measured for 0.5 to 4 hrs by Von Frey test. The conditions noted are these: in vivo. It counts as ADME, organism-based.
For series [18], the target named is T1, Cannabinoid receptor 1. Kind of series: Positive allosteric modulatory activity at human CB1R expressed in CHO-K1 cells assessed as maximal increase in CP55940-induced beta arrestin2 recruitment after 90 mins in presence of 100 nM CP55940 by pathhunter beta-arrestin assay relative to CP55940. It is filed as cell-based.
For series [19], the target named is T1, Cannabinoid receptor 1. In words: Positive allosteric modulatory activity at human CB1R expressed in CHO-K1 cells assessed as increase in CP55940-induced inhibition of forskolin-induced cAMP accumulation by measuring cAMP accumulation at minimal level at higher concentration after 90 mins in presence of 100 nM CP55940 by hit-hunter cAMP assay relative to forskolin. It is filed as functional, cell-based. The procedure, abridged: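 Uses the HitHunter CHO-K1 hCB1R cAMP set-up above. […] Data normalized to % forskolin, 4-parameter fit. n ≥ 6, triplicate.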

Series [20] has as its system Mus musculus. Kind of series: Antiallodynic activity against CFA-induced mechanical allodynia CD1 mouse model assessed as effect on ipsilateral paw withdrawal threshold at 30 mg/kg, ip after 4 hrs post treatment by Von Frey test. It is filed as functional, organism-based. The procedure, abridged:
as §1

Series [21] concerns Mus musculus. Kind of series: Antiallodynic activity against CFA-induced mechanical allodynia CD1 mouse model assessed as increase in ipsilateral paw withdrawal threshold at 30 mg/kg, ip after […] post treatment by Von Frey test. It is filed as functional, organism-based.
The target in series [22] is T1, Cannabinoid receptor 1. Kind of series: Displacement of [3H]SR141716A from human CB1R receptor expressed in CHO cell membranes after 2 hrs by liquid scintillation spectrometry analysis.

Activity calls are given as the source filed them.

T1 sequence (P21554 whole entry): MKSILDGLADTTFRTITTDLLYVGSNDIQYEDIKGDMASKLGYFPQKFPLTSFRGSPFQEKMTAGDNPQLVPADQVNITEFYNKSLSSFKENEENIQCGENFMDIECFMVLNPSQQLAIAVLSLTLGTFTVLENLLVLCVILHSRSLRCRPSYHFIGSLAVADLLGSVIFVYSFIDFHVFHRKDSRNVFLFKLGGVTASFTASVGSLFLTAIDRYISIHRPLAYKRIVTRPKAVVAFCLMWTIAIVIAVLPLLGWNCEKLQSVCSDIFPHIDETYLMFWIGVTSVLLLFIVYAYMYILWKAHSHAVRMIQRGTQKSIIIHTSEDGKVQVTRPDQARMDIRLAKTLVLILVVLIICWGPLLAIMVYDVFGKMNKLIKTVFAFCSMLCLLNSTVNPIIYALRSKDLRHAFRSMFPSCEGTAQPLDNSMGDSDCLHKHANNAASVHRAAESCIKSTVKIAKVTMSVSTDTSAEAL

Turning to `O=[N+]([O-])CC(c1ccccc1F)c1c(-c2cccc(F)c2)[nH]c2cc(F)ccc12` (centres undefined), the result on Cannabinoid receptor 1 [1], with Mus musculus [8] and in the series with Mus musculus [21] was Active. In addition, the Activity result in [2] was “Dose-dependent effect”; in [3], “Non-Toxic”; with Mus musculus [5], “Dose-dependent effect”; in [15] it was “Non-Toxic”; with Mus musculus [17] it was “Non-Toxic”. For the same molecule, the Kinetic_solubility in series [4] amounted to 1.56 µM. Besides, the concentration for a half-maximal effect (EC50) – broadly, the concentration needed to bring the measured effect to its halfway point – on Cannabinoid receptor 1 [6] was 0.19 µM; on Cannabinoid receptor 1 [9] it was 0.027 µM; at Cannabinoid receptor 1 [12] it was 0.0043 µM; at Cannabinoid receptor 1 [16], 1.6 µM. Also, the maximal response (Emax) (commonly the maximal effect, on the per cent scale that the assay sets) at Cannabinoid receptor 1 [7] was found to be 93%; at Cannabinoid receptor 1 [11], 34%; in [13], 32%; at Cannabinoid receptor 1 [18] it was 130%. In addition, the inhibition constant (Ki) (commonly a measure of affinity in units of concentration, obtained from inhibition or displacement) came to 0.088 µM at Cannabinoid receptor 1 [10] and 0.0048 µM on Cannabinoid receptor 1 [22]. The Emin at Cannabinoid receptor 1 [14] stood at 4.2%; at Cannabinoid receptor 1 [19], 9%. Further, the outcome in the series on Mus musculus [20] was inactive.
As to `O=[N+]([O-])CC(c1ccccc1F)c1c(-c2cccc(F)c2)[nH]c2c(F)cccc12` (centres undefined), the outcome on Cannabinoid receptor 1 [1], with Mus musculus [8] and in the series with Mus musculus [21] was Active. Also, the Activity result was “Dose-dependent effect” in series [2]; “Non-Toxic” in series [3]; “Dose-dependent effect” with Mus musculus [5]; “Non-Toxic” in series [15]; “Non-Toxic” with Mus musculus [17]. Also, in series [4], the Kinetic_solubility was found to be 1.56 µM. Further, the EC50 was 3.5 µM on Cannabinoid receptor 1 [6], 0.026 µM at Cannabinoid receptor 1 [9], 0.0039 µM at Cannabinoid receptor 1 [12] and over 10 µM on Cannabinoid receptor 1 [16]. Also, the Emax at Cannabinoid receptor 1 [7] amounted to 93%; on Cannabinoid receptor 1 [11] it was 25%; in [13], 33%; on Cannabinoid receptor 1 [18], 130%. The inhibitory constant (Ki) on Cannabinoid receptor 1 [10] was 0.094 µM; at Cannabinoid receptor 1 [22] it was 0.0052 µM. In addition, the Emin at Cannabinoid receptor 1 [14] was 18%; on Cannabinoid receptor 1 [19], 10%. In the series with Mus musculus [20], the result was inactive.
